Results reported in article PMC4559355 (Journal of nuclear medicine : official publication, Society …, 2015).

Key:
[1] = system: BxPC-3 tumor (αvβ6-positive); assay: Biodistribution, BxPC-3 xenograft tumor; type: in vivo; conditions: BxPC-3 mouse model, ratio x:1
[2] = system: DX3puroβ6 tumor (αvβ6-positive); assay: Biodistribution, DX3puroβ6 xenograft tumor; type: in vivo, mouse; conditions: ratio x:1; for DX3puroβ6/DX3puro tumor uptake ratio: paired DX3puroβ6–DX3puro mouse model
Procedure, shortened: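 Female athymic nude mice received subcutaneous DX3puro and DX3puroβ6 cells (3 × 10^6 each) on opposite flanks. Radiotracer in phosphate-buffered saline was given at 1.1–2.0 MBq/animal by tail-vein injection under 2% isoflurane. Mice were killed under 4% isoflurane at 1, 2 and 4 h (n = 3/time point). Tissues were rinsed and γ-counted; values are decay-corrected %ID/g, and ratios are taken from these.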

DX3puroβ6 tumor = assay: Radiotracer stability in DX3puroβ6 tumor; type: in vivo, mouse; conditions: tumor collected 1 h after injection, homogenized, ethanol precipitation, HPLC
Procedure, shortened: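 Female athymic nude mice carried paired subcutaneous DX3puroβ6 and DX3puro xenografts (3 × 10^6 cells each, opposite flanks). After intravenous radiotracer, the DX3puroβ6 tumor was harvested at 1 h and homogenized. Proteins were removed by ethanol precipitation, and the supernatant was analysed by HPLC for intact radiotracer.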

BxPC-3 tumor = assay: Radiotracer stability in BxPC-3 tumor; type: in vivo, mouse; conditions: tumor collected 1 h after injection, homogenized, ethanol precipitation, HPLC
Procedure, shortened: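 BxPC-3 xenografts came from 3.5 × 10^6 cells injected subcutaneously in female athymic nude mice. Radiotracer was given intravenously. Tumor was excised 1 h later and homogenized. Proteins were precipitated with ethanol, and supernatant aliquots were analysed by HPLC for intact versus degraded radiotracer.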

[3] = Biodistribution, nontumor organs; type: in vivo; conditions: female, athymic nude, mouse, iv, total radioactivity
Mouse serum stability = type: in vitro ADME; conditions: mouse serum 0.5 mL + radiotracer 12.5 µL (0.74 MBq), 37°C, 60 min, ethanol precipitation of serum proteins, HPLC
[4] = HPLC analysis of urine metabolites; type: in vivo; conditions: mouse urine, ethanol precipitation
DX3puroβ6 (αvβ6 +) cells = assay: Cell binding and internalization, DX3puroβ6 cells; type: cell-based; conditions: in vitro, ratio x:1
Procedure, shortened: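 Radiolabelled tracer was incubated with DX3puroβ6 (αvβ6+) and DX3puro (αvβ6−) cells for 60 min, n = 4 per cell line and condition. Bound and internalized activity are each expressed as a fraction of total radioactivity, with SD. Uptake and internalization ratios are DX3puroβ6 over DX3puro values.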

[5] = Stability in phosphate-buffered saline; type: physicochemical; conditions: formulated in phosphate-buffered saline
[6] = paired mouse model, throughout (1, 2 and 4 h)
[7] = gallbladder, stomach, intestine

SMILES | BxPC-3–to–blood ratio ([1]; 4 h) | BxPC-3–to–liver ratio ([1]; 4 h) | BxPC-3–to–pancreas ratio [1] | DX3puroβ6/DX3puro tumor uptake ratio ([2]; 1 h) | DX3puroβ6/DX3puro tumor uptake ratio ([2]; 4 h) | DX3puroβ6 tumor–to–blood ratio [2, 6] | Apparent metabolic breakdown of radioactivity extracted from DX3puroβ6 tumor (DX3puroβ6 tumor) | Apparent breakdown of radioactivity extracted from BxPC-3 tumor (BxPC-3 tumor) | tissue uptake at 1 h [3, 7] | tissue uptake at 1 h ([3]; pancreas) | tissue uptake at 4 h ([3]; pancreas) | Radiotracer remaining intact in mouse serum (Mouse serum stability) | Minor new peak in urine HPLC (slightly longer retention time) [4] | Internalization ratio for the DX3puroβ6–DX3puro cell pair (DX3puroβ6 (αvβ6 +) cells) | Uptake (binding) ratio for the DX3puroβ6–DX3puro cell pair (DX3puroβ6 (αvβ6 +) cells) | Stable in phosphate-buffered saline (time) [5] | DX3puroβ6 tumor–to–DX3puro tumor ratio [2, 6]
CC(C)C[C@H](NC(=O)[C@H](CC(=O)O)NC(=O)CNC(=O)[C@H](CCCNC(=N)N)NC(=O)[C@H](CC(C)C)NC(=O)[C@H](CC(N)=O)NC(=O)[C@@H]1CCCN1C(=O)[C@@H](NC(=O)[C@H](C)NC(=O)[C@H](CC(N)=O)NC(=O)CCOCCOCCOCCOCCOCCOCCOCCOCCOCCOCCOCCOCCOCCOCCOCCOCCOCCOCCOCCOCCOCCOCCOCCOCCOCCOCCOCCOCCNC(=O)c1ccc(F)cc1)C(C)C)C(=O)N[C@@H](CCC(N)=O)C(=O)N[C@H](C(=O)N[C@@H](CC(C)C)C(=O)N[C@@H](C)C(=O)N[C@@H](CCC(N)=O)C(=O)N[C@@H](CCCCN)C(=O)N[C@H](C(=O)N[C@@H](C)C(=O)N[C@@H](CCCNC(=N)N)C(=O)N[C@H](C(=O)NCCOCCOCCOCCOCCOCCOCCOCCOCCOCCOCCOCCOCCOCCOCCOCCOCCOCCOCCOCCOCCOCCOCCOCCOCCOCCOCCOCCOCCC(N)=O)[C@@H](C)O)C(C)C)C(C)C [compound 5, ^18F-FBA-PEG28-A20FMDV2-PEG28] | greater than 20 | greater than 20 | ≥ 9 | 6.5 | 10.7 | greater than 4.5 | less than 20% | less than 20% | < 15 %ID/g | 0.46 ± 0.07 %ID/g | 0.25 ± 0.07 %ID/g | 80% | 18% | 41 | 20 | ≥ 4 h | 
CC(C)C[C@H](NC(=O)[C@H](CC(=O)O)NC(=O)CNC(=O)[C@H](CCCNC(=N)N)NC(=O)[C@H](CC(C)C)NC(=O)[C@H](CC(N)=O)NC(=O)[C@@H]1CCCN1C(=O)[C@@H](NC(=O)[C@H](C)NC(=O)[C@H](CC(N)=O)NC(=O)c1ccc(F)cc1)C(C)C)C(=O)N[C@@H](CCC(N)=O)C(=O)N[C@H](C(=O)N[C@@H](CC(C)C)C(=O)N[C@@H](C)C(=O)N[C@@H](CCC(N)=O)C(=O)N[C@@H](CCCCN)C(=O)N[C@H](C(=O)N[C@@H](C)C(=O)N[C@@H](CCCNC(=N)N)C(=O)N[C@H](C(=O)NCCOCCOCCOCCOCCOCCOCCOCCOCCOCCOCCOCCOCCOCCOCCOCCOCCOCCOCCOCCOCCOCCOCCOCCOCCOCCOCCOCCOCCC(N)=O)[C@@H](C)O)C(C)C)C(C)C [compound 4, ^18F-FBA-A20FMDV2-PEG28] |  |  |  |  |  | greater than 2 |  |  | < 15 %ID/g |  |  | 76% |  | 9.4 | 7.1 | ≥ 4 h | greater than 2.5
